V1R ag counter: agonists of human V1a receptor, primary screen, counter-screen for OXTR agonist project, fluorescence, CHO-V1R cells | Vasopressin V1a receptor (Homo sapiens), P37288 | Fluo-8 calcium fluorescence, agonist mode; 0% DMSO, 100% 3 nM vasopressin | activation, % at 3 µM | actives 0.25% (n = 320,000);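 active = activation above the mean activation of all tested compounds plus 3 SD, per screening run, cut at about 20% in these data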;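 also: signal is peak over basal fluorescence ratio across a 100 second FLIPR read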
OX1R antag-1: OX1R (HCRTR1) antagonists, primary screen, fluorescence, CHO/OX1R cells, Fluo-8 calcium, orexin A; Orexin/Hypocretin receptor type 1 (Homo sapiens), O43613; AID 434989, 2010; inhibition, % at 5 µM; Fluo-8 calcium fluorescence; actives 0.43% (n = 330,000);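 active = inhibition above its plate's threshold, mean inhibition of all tested compounds on the plate plus 3 SD, cut at about 37% in these data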
Target sequence (O43613 whole entry, looked up): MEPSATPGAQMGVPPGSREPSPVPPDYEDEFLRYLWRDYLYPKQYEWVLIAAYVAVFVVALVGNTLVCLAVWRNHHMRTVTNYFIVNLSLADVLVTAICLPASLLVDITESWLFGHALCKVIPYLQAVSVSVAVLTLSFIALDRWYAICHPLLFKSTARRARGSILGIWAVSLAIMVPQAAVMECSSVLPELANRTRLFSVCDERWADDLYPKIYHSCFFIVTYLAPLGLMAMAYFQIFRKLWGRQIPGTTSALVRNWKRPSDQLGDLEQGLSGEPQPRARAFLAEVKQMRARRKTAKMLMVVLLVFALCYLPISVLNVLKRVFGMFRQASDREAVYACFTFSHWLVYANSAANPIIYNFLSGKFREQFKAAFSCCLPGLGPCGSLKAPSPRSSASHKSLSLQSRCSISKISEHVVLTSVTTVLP
OXTR potentiator: human OXTR potentiators, primary screen, fluorescence, CHO-OTR cells, Fluo-8 calcium; Oxytocin receptor (Homo sapiens), P30559; actives 0.061% (n = 320,000); activation, % at 3 µM; AID 2445, 2010; Fluo-8 calcium fluorescence, potentiator mode; 0% = oxytocin EC15, 100% = EC100;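 active = activation above that plate's cutoff, the mean activation of tested compounds plus 3 SD, cut at about 6.6% in these data, passing the limit was not always enough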
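Material: human OTR in CHO cells. Compound: 3.0 µM, one dose. Timing: compound 6 min at room temperature before oxytocin, 100 s read. Evaluation: % activation of max/min ratio relative to oxytocin controls. Replication: single well per compound, singlicate. Signal: Fluo-8 calcium dye fluorescence.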
OX1R antag-2: antagonists of human orexin 1 receptor (OX1R); OX1R-expressing cells, FRET antagonist read-out; inhibition, % at 6.6 µM; actives 1.8% (n = 330,000); AID 485270, 2010; in the data active = inhibition mostly above about 38%, no sharp cut-off; inactive = mostly below about 40%
OXTR agonist: human OXTR agonists, primary screen, fluorescence, CHO-OTR cells, Fluo-8 calcium | Fluo-8 calcium fluorescence; normalized: DMSO 0%, oxytocin 100% | activation, % at 3 µM | actives 0.32% (n = 320,000) | AID 2435, 2010;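 active = activation above the mean of all tested compounds plus 3 SD, cutoff set per screening run, cut at about 20% in these data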;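 also: peak over basal fluorescence ratio from a 100 s FLIPR kinetic read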
CHO parental Ca: ATP-evoked calcium signal inhibitors, parental CHO, primary screen, counter-screen for OX1R antagonist project, cell-based, fluorescence, Fluo-8 calcium dye | actives 0.63% (n = 330,000) | AID 463079, 2010 | inhibition, % at 5.6 µM | parental CHO-K1, ATP-induced calcium, Fluo-8 fluorescence;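 active = inhibition above that plate's mean sample inhibition plus 3 SD, cut at about 26% in these data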
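Assay system: untransfected parental CHO cell line. Also added: ATP agonist challenge. Dosing: one dose, 5.6 µM nominal. Measured by: Fluo-8 fluorescence. Read-out: % inhibition. Benchmarks: ATP wells versus no-ATP DMSO wells. Repeats: no replicates.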
OXTR pot confirm: human OXTR potentiators, confirmation, fluorescence, CHO-OTR cells, triplicate | shares compounds with OXTR potentiator | Fluo-8 calcium fluorescence, potentiation; scaled from low-dose to maximal oxytocin | activation, % at 3 µM | 180 tested, under 10 active | AID 434985, 2010;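 active = mean percent activation over triplicates above a cutoff set from solvent-only control plates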;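 also: compounds tested in the presence of an EC15 dose of oxytocin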
V1R ag confirm: V1a receptor agonists, calcium signal, confirmation, Fluo-8 calcium fluorescence, CHO-V1R cells | agonist | activation, % at 3 µM | shares compounds with V1R ag counter | actives 20% (n = 180);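 active = average activation exceeds primary screen hit cutoff, cut at about 21% in these data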;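 also: peak over basal fluorescence ratio during a 100 s FLIPR read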
OXTR counter: human OXTR agonists, counter-screen for V1R agonist project, fluorescence, CHO-OTR cells, triplicate | shares compounds with V1R ag counter | Fluo-8 calcium fluorescence | activation, % at 3 µM | actives 10% (n = 180);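 active = mean activation over three repeats above the cutoff from the earlier oxytocin receptor agonist screen, cut at about 20% in these data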;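 also: peak over minimum fluorescence ratio within a 100 second FLIPR read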
Of the large screens only hits and unclear results are named; the others gave an inactive call (follow-up assays come after a bar, where shown). Only some compounds are listed: those with a hit (about 2.7% of all), similar ones and a draw of the others.

O=C(c1ccc(Cl)c(S(=O)(=O)N2CCc3ccccc32)c1)N1CCN(c2ccccc2O)CC1	none
C=CCOc1ccc(CN(C)CC(O)COc2cccc3ccccc23)cc1 (stereo unspecified)	none
CCOc1ccccc1Nc1nc(N)nc(CSc2nncn2C)n1	OXTR potentiator 11 | OXTR pot confirm inactive
Cc1cc(C)n(C(=O)C(C(=O)c2ccccc2)C(C)C)n1 (stereo unspecified)	OXTR potentiator 11 | OXTR pot confirm inactive
CCC(NC(=O)c1cc(COc2ccc(C)nc2)on1)c1ccc(C)cc1 (stereo unspecified)	V1R ag counter 23.5 | V1R ag confirm inactive | OXTR counter inactive
CCOc1ccc(/C=N/NC(=O)c2cc3c(OC)cccc3[nH]2)cc1	none
COc1ccc(C(=O)O)cc1S(=O)(=O)N(CCc1ccccc1)Cc1ccccc1	V1R ag counter 25.1 | V1R ag confirm inactive | OXTR counter inactive
COc1ccc(CCNC(=O)c2cc3c(=O)n4ccccc4nc3n(CCN3CCOCC3)c2=N)cc1	none
CCC1Sc2ccc(S(=O)(=O)Nc3ccc(OC)cc3)cc2NC1=O (stereo unspecified)	V1R ag counter 20.3 | V1R ag confirm inactive | OXTR counter inactive
CCC(C)C(NC(=O)OCc1ccccc1)C(=O)NC(Cc1ccc(O)cc1)C(=O)OC (stereo unspecified)	V1R ag counter 27 | V1R ag confirm inactive | OXTR counter inactive
COc1ccc(CN2CCNC(=O)C2CC(=O)N(C)Cc2nonc2C)c(F)c1 (stereo unspecified)	none
CC(=O)c1sc(NC(=O)C=C(C)C)nc1C	OXTR potentiator 9.1 | OXTR pot confirm inactive
Cc1ccc(C)c(S(=O)(=O)N2CCN(C(=O)[C@H](Cc3ccccc3)NC(=O)c3ccco3)CC2)c1	none
Cc1ccc(S(=O)(=O)NCC(=O)OCC(=O)c2ccc(Cl)s2)cc1	none
CCCCN(CC)S(=O)(=O)c1ccc(C(=O)Nc2nnc(-c3cccs3)o2)cc1	V1R ag counter 26 | V1R ag confirm inactive | OXTR counter inactive
Cn1c(=O)c2[nH]c(-c3ccccc3Cl)c(O)c2n(C)c1=O	OXTR potentiator 22.4 | OXTR pot confirm inactive
COC(=O)c1cc(C(=O)Nc2cccc(C)n2)cc([N+](=O)[O-])c1	OXTR potentiator 9.1 | OXTR pot confirm inactive
O=C(CCc1ccccc1)N1CCN(S(=O)(=O)c2cccs2)CC1	OXTR potentiator 13.0 | OXTR pot confirm inactive
CC(C)CC1NC(=O)c2cc(Cl)ccc2-n2c1nc1cc(F)ccc1c2=O (stereo unspecified)	OXTR potentiator 15 | OXTR pot confirm inactive
CC(CC(=O)N1CCN(c2cccc(Cl)c2)CC1)S(=O)(=O)c1ccc2c(c1)NC(=O)CO2 (stereo unspecified)	V1R ag counter 20.9, OX1R antag-1 57.4, OX1R antag-2 60.2, CHO parental Ca 78.1 | V1R ag confirm inactive | OXTR counter inactive
CC[C@H]1CCCCc2ccccc2[C@@H](C(=O)C[C@@H](O)CC(C)=O)OC1=O	none
CC(=O)c1c(C)[nH]c(C(=O)OCc2nnc(-c3ccc([N+](=O)[O-])cc3)o2)c1C	none
CCOC(=O)Cc1cc(=O)n2[nH]cc(-c3ccc(Cl)cc3)c2n1	none
Cc1cccn2cc(CNC(=O)c3ccc(Br)o3)nc12	OXTR potentiator 12.3 | OXTR pot confirm inactive
COc1cccc(/C=N/Nc2nc(Nc3ccccc3)nc(-n3nc(C)cc3C)n2)c1O	V1R ag counter 21 | V1R ag confirm inactive | OXTR counter inactive
COc1ccc(C(=O)NNC(=O)c2ccc(F)c(S(=O)(=O)N3CCOCC3)c2)cc1	OXTR potentiator 13.7 | OXTR pot confirm inactive
Cn1c(=O)c2c(nc(NCCCO)n2Cc2cccc(Br)c2)n(C)c1=O	OXTR potentiator 11 | OXTR pot confirm inactive
CC12CCC(C(=O)OC3CCCCC3)(OC1=O)C2(C)C (stereo unspecified)	none
O=c1cnnc(N/N=C/c2ccc3c(c2)OCO3)[nH]1	OXTR potentiator 10 | OXTR pot confirm inactive
COc1ccc(CNC(=O)[C@H](C)NC(=O)C2CC(=O)N(c3ccc4c(c3)OCO4)C2)cc1 (stereo partly specified)	OXTR potentiator 13.7 | OXTR pot confirm inactive
O=C(CCN1C(=O)C2C3C=CC(C3)C2C1=O)N1CCN(c2ccccn2)CC1 (stereo unspecified)	none
CCCNS(=O)(=O)c1ccc(Oc2ncc(C(F)(F)F)cc2Cl)cc1	V1R ag counter 23 | V1R ag confirm inactive | OXTR counter inactive
N#CC1=C(N)NC(SCC(=O)Nc2ccc(Br)cc2)=C(C#N)C12CCCCC2	none
COc1cccc(CC(=O)OCC(=O)NC(=O)c2ccc(OC(F)F)cc2)c1	none
CCOc1ccc(-n2cnc3scc(-c4ccc(OC)c(OC)c4)c3c2=O)cc1	OXTR potentiator 11.2 | OXTR pot confirm inactive
Cc1c(Cl)cccc1NC(=S)NCc1ccccc1	none
COc1ccc(CN(CCN)C2CC(C)N(C)CC2C)cc1 (stereo unspecified)	none
CCCCn1c(-c2ccoc2C)n[nH]c1=S	OXTR potentiator 10 | OXTR pot confirm inactive
COc1ccc(NS(=O)(=O)c2cc(C(=O)NNC(=O)c3ccncc3)ccc2OC)c(OC)c1	none
CC(C)C(C(=O)Nc1ccncc1)c1ccc(Cl)cc1 (stereo unspecified)	V1R ag counter 26.6 | V1R ag confirm inactive | OXTR counter inactive
O=C(COC(=O)/C=C/c1cnc2ccccc2n1)NCC(F)(F)F	none
COc1cc(NC(=S)NC(=O)c2ccccc2F)ccc1NC(=O)c1ccco1	none
CN(C)c1ccc(CNC(=O)C2CCN(S(=O)(=O)c3ccc4c(c3)CCC(=O)N4)CC2)cc1	OXTR potentiator 11.4 | OXTR pot confirm inactive
N#C/C(=C(/O)CSc1ccccn1)c1nc2ccccc2s1	V1R ag counter 27.1, OX1R antag-1 70.6, CHO parental Ca 65.5 | V1R ag confirm inactive | OXTR counter inactive

Bioassay records (PubChem)
